pIC50: −log10 of the molar value. ≈ marks a conversion by molar mass, not a printed value.
Experiments:
[1] = tested on: Pseudomonas aeruginosa; experiment: Antibacterial activity against hypersusceptible Pseudomonas aeruginosa Z61 after 18 to 24 hrs; type: functional
Procedure, shortened: (§1)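 Broth MIC per CLSI guidelines in cation-adjusted Mueller Hinton broth. Compounds were dissolved and serially diluted in DMSO (carbapenems in water) before addition to plates. Incubation was at 37 °C for 18−24 h. MIC is the lowest concentration preventing visible growth. MIC50/MIC90 are the concentrations inhibiting 50% or 90% of isolates tested.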

[2] = tested on: Pseudomonas aeruginosa; experiment: Antibacterial activity against Pseudomonas aeruginosa PAO1 K767 after 18 to 24 hrs; type: functional; procedure, shortened: as §1
[3] = tested on: Pseudomonas aeruginosa; experiment: Antibacterial activity against mexAB-oprM deficient Pseudomonas aeruginosa K1119 after 18 to 24 hrs; type: functional; procedure, shortened: as §1
[4] = target: T1, UDP-3-O-acyl-N-acetylglucosamine deacetylase (Pseudomonas aeruginosa (strain ATCC 15692 / PAO1 / 1C / PRS 101 / LMG12228), UniProt P47205); experiment: Inhibition of Pseudomonas aeruginosa LpxC using UDP-3-O-(R-hydroxydecanoyl)-N-acetylglucosamine as substrate preincubated for 30 mins followed by substrate addition measured after 20 mins by LC-MS/MS analysis
T1 sequence (P47205 whole entry): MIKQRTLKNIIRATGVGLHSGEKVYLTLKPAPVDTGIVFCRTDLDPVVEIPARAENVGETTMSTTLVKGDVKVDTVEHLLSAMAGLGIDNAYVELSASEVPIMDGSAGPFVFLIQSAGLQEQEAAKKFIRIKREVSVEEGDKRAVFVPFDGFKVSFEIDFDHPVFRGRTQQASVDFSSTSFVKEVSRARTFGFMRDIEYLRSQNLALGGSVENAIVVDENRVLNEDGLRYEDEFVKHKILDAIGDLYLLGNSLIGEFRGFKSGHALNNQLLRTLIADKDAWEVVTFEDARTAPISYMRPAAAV

[5] = Cytotoxicity against human HepG2 cells assessed as reduction in cell viability after 72 hrs by WST1 assay; type: cell-based
Procedure, shortened: (§2)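 Cells were grown and assayed in medium with 10% heat-inactivated FBS and exposed to compound for 72 h. Metabolic activity was read as WST-1 cleavage to formazan at A450, with puromycin as positive control. CC50 (50% reduction in viability) was calculated from dose-response curves.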

[6] = Cytotoxicity against human K562 cells assessed as reduction in cell viability after 72 hrs by WST1 assay; type: cell-based; procedure, shortened: as §2
[7] = Solubility of the compound at pH 6.8 by high throughput screening assay; type: physicochemical; details: buffer, read-out: solubility
[8] = tested on: Pseudomonas aeruginosa; experiment: Antibacterial activity against Pseudomonas aeruginosa clinical isolate after 18 to 24 hrs; type: functional
[9] = Protein binding in mouse plasma; type: ADME, cell-free; details: read-out: PPB (converted)
[10] = Protein binding in rat plasma; type: ADME, cell-free; details: read-out: PPB (converted)
[11] = Protein binding in human plasma; type: ADME, cell-free; details: read-out: PPB (converted)
[12] = tested on: Klebsiella aerogenes; experiment: Antibacterial activity against Enterobacter aerogenes NB24004 after 18 to 24 hrs; type: functional; procedure, shortened: as §1
[13] = tested on: Burkholderia cepacia; experiment: Antibacterial activity against Burkholderia cepacia NB49016 after 18 to 24 hrs; type: functional; procedure, shortened: as §1
[14] = tested on: Proteus mirabilis; experiment: Antibacterial activity against Proteus mirabilis NB32022 after 18 to 24 hrs; type: functional; procedure, shortened: as §1
[15] = tested on: Klebsiella oxytoca; experiment: Antibacterial activity against Klebsiella oxytoca NB30007 after 18 to 24 hrs; type: functional; procedure, shortened: as §1
[16] = tested on: Stenotrophomonas maltophilia; experiment: Antibacterial activity against Stenotrophomonas maltophilia NB55011 after 18 to 24 hrs; type: functional; procedure, shortened: as §1
[17] = tested on: Acinetobacter baumannii; experiment: Antibacterial activity against Acinetobacter baumannii NB48015 after 18 to 24 hrs; type: functional; procedure, shortened: as §1
[18] = tested on: Alcaligenes; experiment: Antibacterial activity against Alcaligenes xylosus NB56002 after 18 to 24 hrs; type: functional; procedure, shortened: as §1

Row | Structure (SMILES) | MIC [1] [µg/mL] | MIC [2] [µg/mL] | MIC [3] [µg/mL] | pIC50 [4] | MIC50 [8] [µg/mL] | MIC90 [8] [µg/mL] | further results
1 | CCc1ccc(-c2ccc(C(=O)N[C@H](C(=O)NO)[C@@H](C)N)cc2)cc1 | 0.25 (≈ 0.732 µM) | 2 (≈ 5.86 µM) | 0.06 (≈ 0.176 µM) | 8.83 |  |  | CC50 at 72 h [5]: 12800 nM; CC50 at 72 h [6]: 7370 nM; solubility [7]: 4 µg/mL (≈ 11.7 µM)
2 | CCN1CCN(C(=O)N[C@@H](C(=O)N[C@@H]2C(=O)N3[C@@H]2SC(C)(C)[C@@H]3C(=O)O)c2ccccc2)C(=O)C1=O [PIPERACILLIN] |  |  |  |  | 32 (≈ 61.8 µM) | > 128 | 
3 | CC(C)(O/N=C(\C(=O)N[C@@H]1C(=O)N2C(C(=O)[O-])=C(C[n+]3ccccc3)CS[C@H]12)c1csc(N)n1)C(=O)O [CEFTAZIDIME] |  |  |  |  | 4 (≈ 7.32 µM) | > 128 | 
4 | CCc1ccc(-c2ccc(C(=O)N[C@H](C(=O)NO)[C@@H](C)NCC(=O)N3CCNC(=O)C3)cc2)cc1 | 1 (≈ 2.08 µM) | 16 (≈ 33.2 µM) | 0.125 (≈ 0.26 µM) |  |  |  | 
5 | O=C(O)c1cn(C2CC2)c2cc(N3CCNCC3)c(F)cc2c1=O [CIPROFLOXACIN] |  |  |  |  |  |  | MIC [12]: > 16 µg/mL; MIC [13]: 0.5 µg/mL (≈ 1.51 µM); MIC [14]: ≤ 0.03 µg/mL; MIC [15]: ≤ 0.03 µg/mL; MIC [16]: 0.5 µg/mL (≈ 1.51 µM); MIC [17]: 0.5 µg/mL (≈ 1.51 µM); MIC [18]: 2 µg/mL (≈ 6.04 µM)
6 | C[C@@H](N)[C@H](NC(=O)COc1ccc(N2CCCC2=O)cc1)C(=O)NO | > 128 | > 128 | > 128 | 6.47 |  |  | 
7 | C[C@@H](O)[C@H]1C(=O)N2C(C(=O)O)=C(S[C@@H]3CN[C@H](CNS(N)(=O)=O)C3)[C@H](C)[C@H]12 [DORIPENEM] |  |  |  |  | 1 (≈ 2.38 µM) | 32 (≈ 76.1 µM) | 
8 | NCC[C@H](O)C(=O)N[C@@H]1C[C@H](N)[C@@H](O[C@H]2O[C@H](CN)[C@@H](O)[C@H](O)[C@H]2O)[C@H](O)[C@H]1O[C@H]1O[C@H](CO)[C@@H](O)[C@H](N)[C@H]1O [AMIKACIN] |  |  |  |  | 16 (≈ 27.3 µM) | > 128 | 
9 | NC[C@H]1O[C@H](O[C@H]2[C@H](O)[C@@H](O[C@H]3O[C@H](CO)[C@@H](O)[C@H](N)[C@H]3O)[C@H](N)C[C@@H]2N)[C@H](N)C[C@@H]1O [TOBRAMYCIN] |  |  |  |  | 2 (≈ 4.28 µM) | > 128 | 

Continued, in another order:

Row | MIC [1] [µg/mL] | MIC [2] [µg/mL] | MIC [3] [µg/mL] | pIC50 [4] | Structure (SMILES) | MIC50 [8] [µg/mL] | MIC90 [8] [µg/mL] | further results
10 | 1 (≈ 2.78 µM) | 16 (≈ 44.5 µM) | 0.25 (≈ 0.696 µM) | 7.41 | CC#CCOc1ccc(C(=O)N[C@H](C(=O)NO)[C@@H](N)C(F)(F)F)cc1 |  |  | 
11 | 0.25 (≈ 0.783 µM) | 2 (≈ 6.26 µM) | 0.25 (≈ 0.783 µM) |  | CC#CCOc1ccc(C(=O)NC(C(=O)NO)C(C)(C)N)cc1 (racemic) |  |  | 
12 | 0.25 (≈ 0.741 µM) | 1 (≈ 2.96 µM) | 0.25 (≈ 0.741 µM) | 8.45 | C[C@@H](N)[C@H](NC(=O)c1ccc(C#Cc2ccccc2)cc1)C(=O)NO |  |  | CC50 at 72 h [6]: 29500 nM; fraction unbound [9]: 0.086; fraction unbound [10]: 0.072; fraction unbound [11]: 0.081
13 | 4 (≈ 12.5 µM) | 16 (≈ 50.1 µM) | 2 (≈ 6.26 µM) |  | CC#CCOc1ccc(C(=O)N[C@@H](C(=O)NO)C(C)(C)N)cc1 |  |  | 
14 | 1 (≈ 3.28 µM) | 1 (≈ 3.28 µM) | 0.5 (≈ 1.64 µM) | 7.79 | CC#CCOc1ccc(C(=O)N[C@H](C(=O)NO)[C@H](C)N)cc1 |  |  | 
15 | 4 (≈ 12.1 µM) | 32 (≈ 96.6 µM) | 2 (≈ 6.04 µM) | 6.44 | CC#CCOc1ccc(C(=O)N[C@H](C(=O)NO)[C@H](N)C2CC2)cc1 |  |  | 
